Assay [1] is described as follows: In vivo inhibition of Smyd2 KMT activity in Zebrafish assessed as decrease in cardiomyocyte proliferation at 10 uM by immunostaining analysis relative to control. The assay is classed as functional. The conditions noted are these: Danio rerio, Cardiac muscle cell. The gist of the method:
(§1)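 Adult zebrafish (WT siblings or grl5nt−/− mutants) underwent ventricular apex resection. Bath treatment in aquarium water ran from 6 to 7 dpa, with 0.5‰ DMSO as the vehicle control. Hearts were fixed at 7 dpa in 4% PFA and cut as 10 µm cryosections. Sections were given antigen retrieval at 98°C for 20 min, then stained for PCNA and Mef2. For each heart, 4-6 sections with the largest injury were imaged with a 10× objective. PCNA+Mef2+/Mef2+ cells were counted in a fixed region around the injury, and the section values were averaged per heart. n=5-11 fish.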

Assay [2] concerns the target N-lysine methyltransferase SMYD2 (Homo sapiens) (UniProt Q9NRG4). The experiment in a line: Inhibition of Smyd2 KMT activity in human HEK 293T cells co-transfected with Flag-STAT3 and HA-Smyd2b assessed as decrease in Stat3 methylation at 15 to 25 uM for 6 hrs by Co-IP assay. The class given is cell-based. The conditions noted are these: dose 15-25 µM. The gist of the method: (§2)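 HEK 293T cells were co-transfected with Flag-Stat3 and HA-Smyd2b. Compound was added at 15 or 25 µM for 6 h, or at 2.5 or 5 µM for 28 h, before harvest at 48 h post-transfection. Lysates were made in denaturing buffer with 1% SDS at 100°C for 20 min, then diluted to 0.1% SDS. Stat3 was immunoprecipitated with anti-Flag beads for 4 h. Blots were probed for methyl-lysine and P-Stat3, normalized to Flag-Stat3. n=3.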

For assay [3], the system named is Cardiac Muscle Cell. The assay can be described thus: In vivo inhibition of Smyd2 KMT activity in grl5nt-/- mutant Zebrafish assessed as decrease in p-STAT3 level cardiomyocyte at 10 uM by immunostaining analysis. The note with it: Danio rerio. The assay is classed as functional, cell-based. The gist of the method: (§3)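 grl5nt−/− zebrafish underwent ventricular resection and were bath-treated in aquarium water from 6 to 7 dpa, with 0.5‰ DMSO as vehicle. Cryosections at 7 dpa were double-immunostained for P-Stat3 and Mef2. CMs with nuclear or perinuclear cytosolic P-Stat3 were counted in the injury border zone. n=4-6 fish; mean±s.e.m.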

The test system of assay [4] is Cardiac Muscle Cell. The assay can be described thus: In vivo inhibition of Smyd2 KMT activity in grl5nt-/- mutant Zebrafish assessed as decrease in cardiomyocyte proliferation at 10 uM by immunostaining analysis. The assay is classed as functional, cell-based. The conditions noted are these: Danio rerio. In short, it runs like this:
as §1

Assay [5] addresses N-lysine methyltransferase SMYD2 (Homo sapiens) (UniProt Q9NRG4). The assay can be described thus: Inhibition of Smyd2 KMT activity in human HEK 293T cells co-transfected with Flag-STAT3 and HA-Smyd2b assessed as decrease in Stat3 phosphorylation at 15 to 25 uM for 6 hrs by Co-IP assay. The assay is classed as cell-based. The conditions noted are these: dose 15-25 µM. In short, it runs like this: as §2

Assay [6] shares this target. The experiment in a line: Inhibition of Smyd2 KMT activity in human HEK 293T cells co-transfected with Flag-STAT3 and HA-Smyd2b assessed as decrease in Stat3 methylation at 5 to 2.5 uM for 28 hrs by Co-IP assay. The conditions noted are these: dose 5-2.5 µM. The class given is cell-based. The gist of the method: as §2
In assay [7] the test system is Cardiac Muscle Cell. The experiment in a line: In vivo inhibition of Smyd2 KMT activity in grl5nt-/- mutant Zebrafish assessed as decrease in cardiomyocyte proliferation at 5 uM by immunostaining analysis. The assay is classed as functional, cell-based. The conditions noted are these: Danio rerio. In short, it runs like this: as §1
For assay [8], the system named is Cardiac Muscle Cell. The assay can be described thus: In vivo inhibition of Smyd2 KMT activity in grl5nt-/- mutant Zebrafish assessed as decrease in p-STAT3 level cardiomyocyte at 5 uM by immunostaining analysis. The assay is classed as functional, cell-based. The conditions noted are these: Danio rerio. In short, it runs like this: as §3
Assay [9] is described as follows: In vivo inhibition of Smyd2 KMT activity in Zebrafish assessed as decrease in cardiomyocyte proliferation at 5 uM by immunostaining analysis relative to control. The assay is classed as functional. The note with it: Danio rerio, Cardiac muscle cell. The gist of the method:
as §1

The target in assay [10] is N-lysine methyltransferase SMYD2 (Homo sapiens) (UniProt Q9NRG4). The assay can be described thus: Inhibition of Smyd2 KMT activity in human HEK 293T cells co-transfected with Flag-STAT3 and HA-Smyd2b assessed as decrease in Stat3 phosphorylation at 5 to 2.5 uM for 28 hrs by Co-IP assay. The class given is cell-based. The conditions noted are these: dose 5-2.5 µM. The gist of the method:
as §2

In general, inhibition in vivo refers to how much of the control response was suppressed.

Activity calls are given as the source filed them. No cut-off for these calls is given here.

N-lysine methyltransferase SMYD2 (Homo sapiens), sequence (Q9NRG4 whole entry): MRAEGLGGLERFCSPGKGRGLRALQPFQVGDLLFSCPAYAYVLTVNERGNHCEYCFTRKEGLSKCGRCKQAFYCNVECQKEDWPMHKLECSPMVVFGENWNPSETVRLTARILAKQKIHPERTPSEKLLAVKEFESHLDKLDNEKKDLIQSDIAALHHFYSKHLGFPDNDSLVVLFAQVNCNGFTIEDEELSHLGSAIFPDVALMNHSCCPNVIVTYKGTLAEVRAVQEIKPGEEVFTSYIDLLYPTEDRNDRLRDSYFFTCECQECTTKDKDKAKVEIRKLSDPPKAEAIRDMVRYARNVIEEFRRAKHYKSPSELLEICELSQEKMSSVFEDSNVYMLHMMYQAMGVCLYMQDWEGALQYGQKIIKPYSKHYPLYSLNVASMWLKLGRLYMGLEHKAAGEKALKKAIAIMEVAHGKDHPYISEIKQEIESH

Consider `O=C1COc2c(CCNCCN(C(=O)CCNCCc3ccc(Cl)c(Cl)c3)C3CCCCC3)ccc(O)c2N1`, for which the inhibition in vivo at 10 µM in [1] is 34%. In addition, the inhibition entry in assay [2], in assay [3], in assay [4] and in assay [5] was “Active” each time.

As for `Cc1cn(CCN2CCN(c3ccccc3-c3cc(C#N)cc(C(=O)NCCCN4CCCC4)c3)CC2)c2ccccc12`, the inhibition result in assay [6], in assay [7], in [8] and in assay [10] was “Active” throughout. For the same compound, the inhibition in vivo at 5 µM in assay [9] worked out at 25%.
